According to ChEMBL document CHEMBL3046951, “Volatile constituents from the leaves of Callicarpa japonica Thunb. and their antibacterial activities” (2004):

Assays:
Assay type in all cases: functional
Bacillus cereus [1] = experiment: Antimicrobial activity against Bacillus cereus ATCC 11778 assessed as growth inhibition rate at 215.04 mg/l after 72 hr by spectrophotometry; conditions: ATCC 11778, 72 h, read-out: GI
In short: (§1)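 Pure volatile compounds (purity >95%; one at 90%) were tested against B. cereus ATCC 11778. The strain was grown at 30 °C in nutrient broth for 24 h, then subcultured for 18 h. Optical density was read in a Bioscreen C every 24 h for 72 h, with 10% Tween 80 as the control.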

Bacillus cereus [2] = experiment: Antimicrobial activity against Bacillus cereus ATCC 11778 assessed as growth inhibition rate at 61.12 mg/l after 72 hr by spectrophotometry; conditions: ATCC 11778, 72 h, read-out: GI; in short: as §1
Salmonella typhimurium [3] = experiment: Antimicrobial activity against Salmonella enterica subsp. enterica serovar Typhimurium ATCC 14028 assessed as growth inhibition rate at 107.52 mg/l after 72 hr by spectrophotometry; conditions: ATCC 14028, 72 h, read-out: GI
In short: (§2)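 Salmonella Typhimurium ATCC 14028 grown in nutrient broth at 30 °C, precultured 24 h, then subcultured 1:100 for 18 h before testing. Single volatile compounds (>95% pure) were added. OD was read every 24 h over 72 h in a Bioscreen C, with 10% Tween 80 as the comparison control.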

Salmonella typhimurium [4] = experiment: Antimicrobial activity against Salmonella enterica subsp. enterica serovar Typhimurium ATCC 14028 assessed as growth inhibition rate at 215.04 mg/l after 72 hr by spectrophotometry; conditions: ATCC 14028, 72 h, read-out: GI; in short: as §2
Salmonella typhimurium [5] = experiment: Antimicrobial activity against Salmonella enterica subsp. enterica serovar Typhimurium ATCC 14028 assessed as growth inhibition rate at 61.12 mg/l after 72 hr by spectrophotometry; conditions: ATCC 14028, 72 h, read-out: GI
Salmonella typhimurium [6] = experiment: Antimicrobial activity against Salmonella enterica subsp. enterica serovar Typhimurium ATCC 14028 assessed as growth inhibition rate at 43 mg/l after 72 hr by spectrophotometry; conditions: ATCC 14028, 72 h, read-out: GI; in short: as §2
Salmonella typhimurium [7] = experiment: Antimicrobial activity against Salmonella enterica subsp. enterica serovar Typhimurium ATCC 14028 assessed as growth inhibition rate at 21.52 mg/l after 72 hr by spectrophotometry; conditions: ATCC 14028, 72 h, read-out: GI; in short: as §2
Salmonella typhimurium [8] = experiment: Antimicrobial activity against Salmonella enterica subsp. enterica serovar Typhimurium ATCC 14028 assessed as growth inhibition rate at 6.12 mg/l after 72 hr by spectrophotometry; conditions: ATCC 14028, 72 h, read-out: GI
Vibrio parahaemolyticus [9] = experiment: Antimicrobial activity against Vibrio parahaemolyticus ATCC 33844 assessed as growth inhibition rate at 6.12 mg/l after 72 hr by spectrophotometry; conditions: ATCC 33844, 72 h, read-out: GI
Escherichia coli [10] = experiment: Antimicrobial activity against Escherichia coli O157:H7 ATCC 43894 assessed as growth inhibition rate at 107.52 mg/l after 72 hr by spectrophotometry; conditions: O157:H7 ATCC 43894, 72 h, read-out: GI
Escherichia coli [11] = experiment: Antimicrobial activity against Escherichia coli O157:H7 ATCC 43894 assessed as growth inhibition rate at 61.12 mg/l after 72 hr by spectrophotometry; conditions: O157:H7 ATCC 43894, 72 h, read-out: GI
In short: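 Authentic volatiles (>95% purity; 2,4-heptadienal 90%) tested against 18 h subcultures. Growth media: E. coli O157:H7 and S. aureus in tryptic soy broth at 37 °C; L. monocytogenes in tryptic soy broth at 30 °C; V. parahaemolyticus in tryptic soy broth + 3% NaCl at 37 °C; S. typhimurium in nutrient broth at 30 °C. Bioscreen C OD every 24 h for 72 h versus 10% Tween 80 control.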

Escherichia coli [12] = experiment: Antimicrobial activity against Escherichia coli O157:H7 ATCC 43894 assessed as growth inhibition rate at 43 mg/l after 72 hr by spectrophotometry; conditions: O157:H7 ATCC 43894, 72 h, read-out: GI
Staphylococcus aureus [13] = experiment: Antimicrobial activity against Staphylococcus aureus ATCC 25923 assessed as growth inhibition rate at 247 mg/l after 72 hr by spectrophotometry; conditions: ATCC 25923, 72 h, read-out: GI
Escherichia coli [14] = experiment: Antimicrobial activity against Escherichia coli O157:H7 ATCC 43894 assessed as growth inhibition rate at 21.52 mg/l after 72 hr by spectrophotometry; conditions: O157:H7 ATCC 43894, 72 h, read-out: GI
Escherichia coli [15] = experiment: Antimicrobial activity against Escherichia coli O157:H7 ATCC 43894 assessed as growth inhibition rate at 6.12 mg/l after 72 hr by spectrophotometry; conditions: O157:H7 ATCC 43894, 72 h, read-out: GI
Staphylococcus aureus [16] = experiment: Antimicrobial activity against Staphylococcus aureus ATCC 25923 assessed as growth inhibition rate at 107.52 mg/l after 72 hr by spectrophotometry; conditions: ATCC 25923, 72 h, read-out: GI
Staphylococcus aureus [17] = experiment: Antimicrobial activity against Staphylococcus aureus ATCC 25923 assessed as growth inhibition rate at 43 mg/l after 72 hr by spectrophotometry; conditions: ATCC 25923, 72 h, read-out: GI
Bacillus cereus [18] = experiment: Antimicrobial activity against Bacillus cereus ATCC 11778 assessed as growth inhibition rate at 21.52 mg/l after 72 hr by spectrophotometry; conditions: ATCC 11778, 72 h, read-out: GI; in short: as §1
Bacillus cereus [19] = experiment: Antimicrobial activity against Bacillus cereus ATCC 11778 assessed as growth inhibition rate at 6.12 mg/l after 72 hr by spectrophotometry; conditions: ATCC 11778, 72 h, read-out: GI; in short: as §1
Escherichia coli [20] = experiment: Antimicrobial activity against Escherichia coli O157:H7 ATCC 43894 assessed as growth inhibition rate at 247 mg/l after 72 hr by spectrophotometry; conditions: O157:H7 ATCC 43894, 72 h, read-out: GI
Salmonella typhimurium [21] = experiment: Antimicrobial activity against Salmonella enterica subsp. enterica serovar Typhimurium ATCC 14028 assessed as growth inhibition rate at 247 mg/l after 72 hr by spectrophotometry; conditions: ATCC 14028, 72 h, read-out: GI; in short: as §2
Listeria monocytogenes [22] = experiment: Antimicrobial activity against Listeria monocytogenes ATCC 19111 assessed as growth inhibition rate at 215.04 mg/l after 72 hr by spectrophotometry; conditions: ATCC 19111, 72 h, read-out: GI
In short: (§3)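 L. monocytogenes was grown at 30 °C in tryptic soy broth, subcultured for 18 h, and exposed to pure volatile compounds (>95% purity). Growth was followed by Bioscreen C optical density every 24 h for 72 h against a 10% Tween 80 control.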

Listeria monocytogenes [23] = experiment: Antimicrobial activity against Listeria monocytogenes ATCC 19111 assessed as growth inhibition rate at 107.52 mg/l after 72 hr by spectrophotometry; conditions: ATCC 19111, 72 h, read-out: GI; in short: as §3
Listeria monocytogenes [24] = experiment: Antimicrobial activity against Listeria monocytogenes ATCC 19111 assessed as growth inhibition rate at 61.12 mg/l after 72 hr by spectrophotometry; conditions: ATCC 19111, 72 h, read-out: GI; in short: as §3
Staphylococcus aureus [25] = experiment: Antimicrobial activity against Staphylococcus aureus ATCC 25923 assessed as growth inhibition rate at 21.52 mg/l after 72 hr by spectrophotometry; conditions: ATCC 25923, 72 h, read-out: GI
Staphylococcus aureus [26] = experiment: Antimicrobial activity against Staphylococcus aureus ATCC 25923 assessed as growth inhibition rate at 6.12 mg/l after 72 hr by spectrophotometry; conditions: ATCC 25923, 72 h, read-out: GI
Vibrio parahaemolyticus [27] = experiment: Antimicrobial activity against Vibrio parahaemolyticus ATCC 33844 assessed as growth inhibition rate at 43 mg/l after 72 hr by spectrophotometry; conditions: ATCC 33844, 72 h, read-out: GI
Vibrio parahaemolyticus [28] = experiment: Antimicrobial activity against Vibrio parahaemolyticus ATCC 33844 assessed as growth inhibition rate at 61.12 mg/l after 72 hr by spectrophotometry; conditions: ATCC 33844, 72 h, read-out: GI
Vibrio parahaemolyticus [29] = experiment: Antimicrobial activity against Vibrio parahaemolyticus ATCC 33844 assessed as growth inhibition rate at 21.52 mg/l after 72 hr by spectrophotometry; conditions: ATCC 33844, 72 h, read-out: GI
Bacillus cereus [30] = experiment: Antimicrobial activity against Bacillus cereus ATCC 11778 assessed as growth inhibition rate at 247 mg/l after 72 hr by spectrophotometry; conditions: ATCC 11778, 72 h, read-out: GI; in short: as §1

SMILES: CCC/C=C/C=O
- inhibition of growth at 215.04 µg/mL (Bacillus cereus [1]): 100%
- inhibition of growth at 61.12 µg/mL (Bacillus cereus [2]): 98.7%
- inhibition of growth at 107.52 µg/mL (Salmonella typhimurium [3]): 98.9%
- inhibition of growth at 215.04 µg/mL (Salmonella typhimurium [4]): 99.4%
- inhibition of growth at 61.12 µg/mL (Salmonella typhimurium [5]): 98.5%
- inhibition of growth at 43 µg/mL (Salmonella typhimurium [6]): 83.4%
- inhibition of growth at 21.52 µg/mL (Salmonella typhimurium [7]): 63%
- inhibition of growth at 6.12 µg/mL (Salmonella typhimurium [8]): 47.1%
- inhibition of growth at 6.12 µg/mL (Vibrio parahaemolyticus [9]): 84.7%
- inhibition of growth at 107.52 µg/mL (Escherichia coli [10]): 89.9%
- inhibition of growth at 61.12 µg/mL (Escherichia coli [11]): 47.5%
- inhibition of growth at 43 µg/mL (Escherichia coli [12]): 25.5%
- inhibition of growth at 247 µg/mL (Staphylococcus aureus [13]): 100%
- inhibition of growth at 21.52 µg/mL (Escherichia coli [14]): 8.2%
- inhibition of growth at 6.12 µg/mL (Escherichia coli [15]): 7.3%
- inhibition of growth at 107.52 µg/mL (Staphylococcus aureus [16]): 96.7%
- inhibition of growth at 43 µg/mL (Staphylococcus aureus [17]): 44.3%
- inhibition of growth at 21.52 µg/mL (Bacillus cereus [18]): 91.3%
- inhibition of growth at 6.12 µg/mL (Bacillus cereus [19]): 90.5%
- inhibition of growth at 247 µg/mL (Escherichia coli [20]): 99.9%
- inhibition of growth at 247 µg/mL (Salmonella typhimurium [21]): 98.7%
- inhibition of growth at 215.04 µg/mL (Listeria monocytogenes [22]): 99.8%
- inhibition of growth at 107.52 µg/mL (Listeria monocytogenes [23]): 99.4%
- inhibition of growth at 61.12 µg/mL (Listeria monocytogenes [24]): 81.2%
- inhibition of growth at 21.52 µg/mL (Staphylococcus aureus [25]): 28.7%
- inhibition of growth at 6.12 µg/mL (Staphylococcus aureus [26]): 29.2%
- inhibition of growth at 43 µg/mL (Vibrio parahaemolyticus [27]): 100%
- inhibition of growth at 61.12 µg/mL (Vibrio parahaemolyticus [28]): 99.8%
- inhibition of growth at 21.52 µg/mL (Vibrio parahaemolyticus [29]): 99.6%
- inhibition of growth at 247 µg/mL (Bacillus cereus [30]): 98.8%
